Test results published in ChEMBL document CHEMBL3259600, “Synthesis and biological evaluation of some new pyrazoline substituted benzenesulfonylurea/thiourea derivatives as anti-hyperglycaemic agents and aldose reductase inhibitors” (Eur J Med Chem, 2014).
pIC50: −log10 of the molar value.

Legend:
[1] = test system: Rattus norvegicus; test: Antihyperglycemic activity in glucose-fed hyperglycaemic Wistar albino rat assessed as inhibition of postprandial hyperglycemia at 0.05 mM/kg, po administered via gavage 30 mins prior to glucose challenge measured 60 mins after glucose load; format: functional; parameters: scale not given: the % may be the effect or the level left
Procedure, shortened: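 Rats fasted at least 16 h with water available, groups of six. Vehicle 1% w/v CMC in distilled water, 10 ml/kg, given orally. Glucose load 3 g/kg 30 min after treatment. Retro-orbital blood sampled just before and 60 min after the load. Glucose tolerance by AUC, percent activity from AUC against vehicle group, Dunnett's test.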

[2] = molecular target: Aldo-keto reductase family 1 member B1 (Rattus norvegicus, UniProt P07943); test: Inhibition of aldose reductase in rat lens by spectrophotometer analysis; conditions: for pIC50: read-out: IC50
Procedure, shortened: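 Crude enzyme from rat lens homogenized in 9 volumes 100 mM potassium phosphate pH 6.2, spun 15,000 × g for 30 min at 4 °C, supernatant used. Assay in 50 mM potassium phosphate pH 6.2 with 0.4 M lithium sulphate, 5 mM β-mercaptoethanol, 10 mM DL-glyceraldehyde, 0.1 mM NADPH, at 37 °C. DMSO-dissolved compound preincubated 5 min, reaction started with NADPH, read spectrophotometrically, triplicate. IC50 by non-linear regression of % inhibition vs log concentration.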

[3] = Retardation factor of the compound using chloroform-acetone at ratio of 9:1 as solvent system by thin layer chromatography; format: physicochemical
[4] = Retardation factor of the compound using toulene-ethyl acetate-formic acid at ratio of 5:4:1 as solvent system by thin layer chromatography; format: physicochemical
[5] = Retardation factor of the compound using chloroform-acetone at ratio of 8:2 as solvent system by thin layer chromatography; format: physicochemical

Row | Structure (SMILES) | pIC50 [2] | Rf [3] | IC50 [2] | Rf [4] | Rf [5] | Activity [1]
1 | Cc1ccc(C2CC(c3ccc(N(C)C)cc3)=NN2c2ccc(S(=O)(=O)NC(=S)NCc3ccccc3)cc2)cc1 (centres undefined) | 7.16 | 0.9 | – | – | – | 21.7%
2 | CN(C)c1ccc(C2=NN(c3ccc(S(=O)(=O)NC(=O)NCc4ccccc4)cc3)C(c3ccccc3Cl)C2)cc1 (centres undefined) | – | – | Not Active | 0.79 | – | 4.7%
3 | CN(C)c1ccc(C2=NN(c3ccc(S(=O)(=O)NC(=S)NCc4ccccc4)cc3)C(c3ccccc3)C2)cc1 (centres undefined) | 7.05 | – | – | 0.88 | – | 24.2%
4 | CN(C)c1ccc(C2=NN(c3ccc(S(=O)(=O)NC(=S)NCc4ccccc4)cc3)C(c3ccc(Cl)cc3)C2)cc1 (centres undefined) | – | – | – | 0.87 | – | 4.2%
5 | COc1ccc(C2CC(c3ccc(N(C)C)cc3)=NN2c2ccc(S(=O)(=O)NC(=S)NCc3ccccc3)cc2)cc1 (centres undefined) | – | – | – | 0.65 | – | 11.7%
6 | CN(C)c1ccc(C2=NN(c3ccc(S(=O)(=O)NC(=S)NCc4ccccc4)cc3)C(c3ccccc3Cl)C2)cc1 (centres undefined) | 7.07 | – | – | 0.75 | – | 15.3%
7 | CCCCNC(=S)NS(=O)(=O)c1ccc(N2N=C(c3ccc(N(C)C)cc3)CC2c2ccccc2)cc1 (centres undefined) | 7.37 | – | – | 0.88 | – | 10.5%
8 | CCCCNC(=S)NS(=O)(=O)c1ccc(N2N=C(c3ccc(N(C)C)cc3)CC2c2ccc(Cl)cc2)cc1 (centres undefined) | 7.76 | – | – | 0.66 | – | 18.9%
9 | CCCCNC(=S)NS(=O)(=O)c1ccc(N2N=C(c3ccc(N(C)C)cc3)CC2c2ccc(OC)cc2)cc1 (centres undefined) | – | – | – | 0.9 | – | 17.2%
10 | CN(C)c1ccc(C2=NN(c3ccc(S(=O)(=O)NC(=S)NC4CCCCC4)cc3)C(c3ccccc3)C2)cc1 (centres undefined) | 7.75 | – | – | 0.97 | – | 2.7%
11 | Cc1ccc(S(=O)(=O)NC(=O)NN2CC3CCCC3C2)cc1 (centres undefined) [GLICLAZIDE] | – | – | – | – | – | 25.4%

Continued, in another order:

Row | pIC50 [2] | Rf [3] | IC50 [2] | Rf [4] | Rf [5] | Structure (SMILES) | Activity [1]
12 | – | – | Not Active | 0.85 | – | CN(C)c1ccc(C2=NN(c3ccc(S(=O)(=O)NC(=O)NCc4ccccc4)cc3)C(c3ccccc3)C2)cc1 (centres undefined) | 15.5%
13 | – | – | – | 0.78 | – | CN(C)c1ccc(C2=NN(c3ccc(S(=O)(=O)NC(=O)NCc4ccccc4)cc3)C(c3ccc(Cl)cc3)C2)cc1 (centres undefined) | 6.7%
14 | – | – | Not Active | 0.7 | – | COc1ccc(C2CC(c3ccc(N(C)C)cc3)=NN2c2ccc(S(=O)(=O)NC(=O)NCc3ccccc3)cc2)cc1 (centres undefined) | 17.5%
15 | – | – | – | – | 0.88 | Cc1ccc(C2CC(c3ccc(N(C)C)cc3)=NN2c2ccc(S(=O)(=O)NC(=O)NCc3ccccc3)cc2)cc1 (centres undefined) | 12%
16 | – | – | – | 0.56 | – | COc1ccc(C2CC(c3ccc(N(C)C)cc3)=NN2c2ccc(S(=O)(=O)NC(=O)NCc3ccccc3)cc2)cc1OC (centres undefined) | 18%
17 | – | 0.83 | – | – | – | COc1cc(C2CC(c3ccc(N(C)C)cc3)=NN2c2ccc(S(=O)(=O)NC(=O)NCc3ccccc3)cc2)cc(OC)c1OC (centres undefined) | 29.3%
18 | – | – | – | 0.92 | – | COc1cc(C2CC(c3ccc(N(C)C)cc3)=NN2c2ccc(S(=O)(=O)NC(=S)NCc3ccccc3)cc2)cc(OC)c1OC (centres undefined) | 28.6%
